Source: PMC6064589 (Diabetes Therapy, 2018)
Like-named read-outs stand apart in the source and are kept apart here.

What was measured:
healthy subjects [1] = assay type: in vivo, human; settings: single oral 400 mg dose, N = 76
In short: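 Placebo-arm subjects received single oral 400 mg positive control or matching placebo in nested crossover, before (baseline) and after (week 15) placebo treatment. […] Supine Holter ECGs pre-dose and 1, 2, 3, 6, 12, 18, 24 h. QTcI analysed by ANOVA (treatment, period, subject fixed; pre-dose QTcI covariate). 3 and 6 h confirmatory with 95% CI; other times with 90% CI.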

healthy subjects [2] = assay type: in vivo, human
In short: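 Healthy subjects randomised to once-weekly s.c. test peptide or placebo, escalated every 4 weeks (0.25, 0.5, 1.0, 1.5 mg) over 16 weeks. Supine continuous 12-lead Holter (Mason-Likar) ECGs at steady state of each level: pre-dose and 12, 18, 24, 25, 26, 27, 30, 36, 42, 48 h. QT/RR measured semi-automatically, lead II. QTcI=QT/RR^β (subject-specific β); QTcL, QTcF, QTcB. Placebo-subtracted baseline-adjusted means, two-sided 90% CIs.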

healthy subjects [3] = assay: Other ECG assessments; assay type: in vivo, human
In short: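 ECGs come from the same Holter recordings: 11 time points, pre-dose to 48 h after last dose at 0.5, 1.0 and 1.5 mg. HR, PR and QRS use the same model. Outlier cut-offs: HR <50 or >100 bpm; PR >220 ms and/or >25% change from baseline; QRS >110 ms and/or >25% change. A cardiologist read one random ECG per time point for T/U wave abnormalities.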

[4] = Pharmacokinetics of semaglutide at steady state of each dose level; assay type: in vivo, human; settings: doses 0.25-1.5 mg at steady state
healthy subjects [5] = assay: Safety and tolerability; assay type: in vivo, human
In short: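 Healthy subjects received s.c. test peptide or placebo once weekly for 16 weeks, escalating 0.25→0.5→1.0→1.5 mg every 4 weeks, with 5–7-week follow-up. Some injections were given on-site, the rest self-administered. Recorded: adverse events, hypoglycaemic events, anti-drug antibodies at follow-up, haematology, biochemistry, urinalysis, calcitonin, vital signs, ECG, physical examination, body weight and fasting plasma glucose changes from baseline.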

[6] = phase 3 trials; cited from earlier work
[7] = tested on: dipeptidyl peptidase-4 (DPP-4); settings: due to substitution at position 8; cited from earlier work
healthy subjects [8] = settings: cited from earlier work
[9] = 1.5 mg at steady state, 0-48 h after dosing
[10] = s.c. once weekly, escalated 0.25 to 1.5 mg over 16 weeks, N = 83

COc1c(N2C[C@@H]3CCCN[C@@H]3C2)c(F)cc2c(=O)c(C(=O)O)cn(C3CC3)c12 [moxifloxacin]
Estimated treatment difference moxifloxacin vs. placebo, QTcI (healthy subjects [1]; 1 h after dosing): 10.0 ms
Estimated treatment difference moxifloxacin vs. placebo, QTcI (healthy subjects [1]; 2 h after dosing): 12.3 ms
Estimated treatment difference moxifloxacin vs. placebo, QTcI (healthy subjects [1]; 3 h after dosing (confirmatory endpoint)): 12.3 ms
Estimated treatment difference moxifloxacin vs. placebo, QTcI (healthy subjects [1]; 6 h after dosing (confirmatory endpoint)): 8.9 ms

CC[C@H](C)[C@H](NC(=O)[C@H](Cc1ccccc1)NC(=O)[C@H](CCC(=O)O)NC(=O)[C@H](CCCCNC(=O)COCCOCCNC(=O)COCCOCCNC(=O)CC[C@H](NC(=O)CCCCCCCCCCCCCCCCC(=O)O)C(=O)O)NC(=O)[C@H](C)NC(=O)[C@H](C)NC(=O)[C@H](CCC(N)=O)NC(=O)CNC(=O)[C@H](CCC(=O)O)NC(=O)[C@H](CC(C)C)NC(=O)[C@H](Cc1ccc(O)cc1)NC(=O)[C@H](CO)NC(=O)[C@H](CO)NC(=O)[C@@H](NC(=O)[C@H](CC(=O)O)NC(=O)[C@H](CO)NC(=O)[C@@H](NC(=O)[C@H](Cc1ccccc1)NC(=O)[C@@H](NC(=O)CNC(=O)[C@H](CCC(=O)O)NC(=O)C(C)(C)NC(=O)[C@@H](N)Cc1cnc[nH]1)[C@@H](C)O)[C@@H](C)O)C(C)C)C(=O)N[C@@H](C)C(=O)N[C@@H](Cc1c[nH]c2ccccc12)C(=O)N[C@@H](CC(C)C)C(=O)N[C@H](C(=O)N[C@@H](CCCNC(=N)N)C(=O)NCC(=O)N[C@@H](CCCNC(=N)N)C(=O)NCC(=O)O)C(C)C [semaglutide]
Upper limits of all 11 two-sided 90% CIs for the mean ΔΔQTcI (healthy subjects [2]; 0.5 mg at steady state, 0-48 h after dosing): < 10 ms
Upper limits of all 11 two-sided 90% CIs for the mean ΔΔQTcI (healthy subjects [2]; 1.0 mg at steady state, 0-48 h after dosing): < 10 ms
Maximum upper limit of the two-sided 90% CI for the time-matched ΔΔQTcI (healthy subjects [2]; [9]): 0.3 ms
Upper limits of the 11 two-sided 90% CIs of ΔΔQTcI (healthy subjects [2]; [9]): < 10 ms
Prolongation of the uncorrected QT interval, QTcL or QTcF (healthy subjects [2]; doses of 0.5, 1.0 and 1.5 mg at steady state): No prolongation was observed
QTcB, upper limits of the 90% CIs (healthy subjects [2]; for at least one time point at all dose levels): > 10 ms
Increased PR interval of > 25% above baseline (healthy subjects [3]; 0.5 mg group): none
Increased PR interval of > 25% above baseline (healthy subjects [3]; 1.0 and 1.5 mg treatment groups): five
Second-degree or higher-grade atrioventricular block (healthy subjects [3]; all ECGs evaluated by the cardiologist): no observations of a second-degree atrioventricular block or higher-grade atrioventricular blocks
Changes in QRS complex duration of > 25% above baseline (healthy subjects [3]; any of the treatment arms): No changes
Subjects with T wave abnormalities (healthy subjects [3]; doses 0.5 or 1.0 mg, female subjects, all of no clinical relevance): three
U wave abnormalities (healthy subjects [3]; either group): no U wave abnormalities were observed
Increase in AUC0−48h and Cmax with increasing dose [4]: consistent with dose proportionality
Diastolic BP change from baseline to last dose (healthy subjects [5]; 16-week treatment, mean ± SD): 5 ± 8 mmHg
HR change from baseline to last dose (vital signs) (healthy subjects [5]; 16-week treatment, mean ± SD): 10 ± 9 bpm
Development of anti-semaglutide antibodies (healthy subjects [5]; at follow-up): no subjects developed anti-semaglutide antibodies
Severe hypoglycemic episodes (healthy subjects [5]; in vivo): No severe hypoglycemic episodes were reported
Events leading to withdrawal, percentage of subjects (healthy subjects [5]; [10]): 2.4%
Gastrointestinal disorders (predominantly nausea, vomiting and diarrhea), subjects (healthy subjects [5]; [10]): 56.6%
Metabolism and nutrition disorders (predominantly decreased appetite), subjects (healthy subjects [5]; [10]): 51.8%
Mean increases in HR with semaglutide versus placebo [6]: up to 3 bpm
Susceptibility to degradation by dipeptidyl peptidase-4 (DPP-4) [7]: less susceptible to degradation

albiglutide
PR interval prolongation (healthy subjects [8]): A PR interval prolongation has also been observed
Prolongation of the QTcI interval or QTc by other correction methods (healthy subjects [8]; healthy subjects): neither albiglutide administered once weekly nor liraglutide administered once daily have been observed to prolong the QTcI interval

dulaglutide
QTc prolongation (healthy subjects [8]; administered once weekly): not associated with QTc prolongation
PR interval prolongation (healthy subjects [8]): A PR interval prolongation has also been observed

exenatide
Correlation between exposure and QTc interval (healthy subjects [8]; single dose): positive correlation
Prolongation of QTcP or QTcI (healthy subjects [8]; supratherapeutic concentrations, intravenous, healthy subjects): no prolongation

liraglutide
PR interval prolongation (healthy subjects [8]): A PR interval prolongation has also been observed
Prolongation of the QTcI interval or QTc by other correction methods (healthy subjects [8]; healthy subjects): neither albiglutide administered once weekly nor liraglutide administered once daily have been observed to prolong the QTcI interval
